Data reported in ChEMBL document CHEMBL4028848, “Discovery of N-{4-[5-(4-Fluorophenyl)-3-methyl-2-methylsulfanyl-3H-imidazol-4-yl]-pyridin-2-yl}-acetamide (CBS-3595), a Dual p38α MAPK/PDE-4 Inhibitor with Activity against TNFα-Related Diseases” (J Med Chem, 2017).
Calls of active or inactive are those of the source. The calls are words filed in the database; no cut-off is given here.

Legend:
Mus musculus = experiment: Antiarthritic activity in human TNF transgenic mouse model assessed as reduction in synovitis at 20 to 50 mg/kg/day, po for 10 weeks; type: functional, organism-based
Summary of the method: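 Heterozygous human TNF transgenic mice (8 per group) were dosed orally for ten weeks with 20 or 50 mg/kg/day as a methylcellulose suspension, alongside vehicle and infliximab i.p. controls. Joint swelling and grip strength were scored weekly, and hind paws were examined histologically at the end.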

[1] = Toxicity in Sprague-Dawley rat administered via oral gavage measured for 14 days; details: in vivo
Liver [2] = experiment: Drug metabolism in rat liver microsomes assessed as 4-(4-(4-fluorophenyl)-1-methyl-2-(methylsulfonyl)-1H-imidazol-5-yl)pyridin-2-amine formation at 10 to 100 uM; type: ADME, microsome
Summary of the method: (§1)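 Test compound incubated at 10, 30 and 100 μM with liver microsomes from rat, Cynomolgus monkey or human, and metabolites monitored.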

[3] = AUC (0 to infinity) in Beagle dog at 40 mg/kg, po by LC-MS/MS analysis; type: ADME, organism-based, Canis lupus familiaris; parameters: dose 40 mg/kg, time infinity, route oral; details: in vivo
Summary of the method: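 Toxicokinetics from a maximum-tolerated-dose study in four Beagle dogs given 40 mg/kg orally. Plasma levels of both parent and its predominant metabolite were monitored.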

Liver [4] = experiment: Drug metabolism in human liver microsomes assessed as N-(4-(4-(4-fluorophenyl)-1-methyl-2-(methylsulfinyl)-1H-imidazol-5-yl)pyridin-2-yl)acetamide formation at 10 to 100 uM; type: ADME, microsome; summary of the method: as §1
Salmonella typhimurium = experiment: Genotoxicity in Salmonella typhimurium in presence of S9 fraction by Ames test; type: toxicity; details: salmonella enterica subsp. enterica serovar typhimurium
Summary of the method: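 Bacterial reverse mutation (Ames) test in S. typhimurium and E. coli strains, run with and without S9 mix.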

Rattus norvegicus = experiment: Toxicity in single po dosed rat assessed as increase in peak inspiratory flow at 100 to 300 mg/kg, po administered as single dose; type: organism-based; details: in vivo
Cynomolgus monkey = experiment: Toxicity in cynomolgus monkey assessed as death at 6 to 20 mg/kg followed by after 1 week high dose treatment of 25 mg/kg at 1 week post first dose for 28 days followed by 2 weeks off without dosing; type: organism-based, Macaca fascicularis; details: in vivo
Summary of the method: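 Cynomolgus monkeys, 32 in total, 3–5 per group. Dosed for 28 days with vehicle or 6, 12 or 20 mg/kg; the high dose was raised to 25 mg/kg/day after 1 week. Two males and two females from the control and high-dose groups were followed through a further 2-week treatment-free period. Deaths and clinical signs recorded.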

Lymphocyte = experiment: Clastogenicity in human lymphocytes in absence of S9 fraction by microneucleus test; type: toxicity, cell-based
Summary of the method: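 Cytogenetic clastogenicity assay in cultured human lymphocytes, run with and without S9 mix.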

Homo sapiens = species on record: Homo sapiens; experiment: Inhibition of cyclinH/MAT1 (unknown origin) at 10 uM relative to control
[5] = Apparent permeability in human Caco2 cells at 10 uM; type: ADME, cell-based; details: Caco-2
[6] = Half life in mongrel dog at 30 mg/kg, po by LC-MS/MS analysis; type: ADME, organism-based, Canis lupus familiaris; details: in vivo
Summary of the method: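 Oral single-dose PK; plasma concentrations of parent and metabolite measured. Dogs: blood sampled 0.25 to 24 h after dosing. Humans: healthy subjects, placebo-controlled single-blind randomized consecutive dosing, plasma sampled predose and 0.25–36 h post dose. 10 mg also given fasting and fed in crossover. Parameters derived from individual concentration–time profiles.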

[7] = molecular target: Dual specificity mitogen-activated protein kinase kinase 7 (Homo sapiens) (UniProt O14733); experiment: Inhibition of MKK7beta (unknown origin) at 10 uM relative to control
[8] = Drug excretion in human urine at 10 to 50 mg, po administered as single dose up to 36 hrs; type: ADME, organism-based; details: read-out: Drug excretion
Summary of the method: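 Healthy subjects, single oral dose. Urine collected at 0–6, 6–12, 12–24 and 24–36 h post dose and analysed for parent and metabolite. Excreted amount expressed relative to administered dose.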

[9] = molecular target: Mitogen-activated protein kinase 8 (Homo sapiens) (UniProt P45983); experiment: Inhibition of JNK1alpha1 (unknown origin) at 10 uM
Chain of Mitogen-activated protein kinase 8 (Homo sapiens) (P45983 whole entry): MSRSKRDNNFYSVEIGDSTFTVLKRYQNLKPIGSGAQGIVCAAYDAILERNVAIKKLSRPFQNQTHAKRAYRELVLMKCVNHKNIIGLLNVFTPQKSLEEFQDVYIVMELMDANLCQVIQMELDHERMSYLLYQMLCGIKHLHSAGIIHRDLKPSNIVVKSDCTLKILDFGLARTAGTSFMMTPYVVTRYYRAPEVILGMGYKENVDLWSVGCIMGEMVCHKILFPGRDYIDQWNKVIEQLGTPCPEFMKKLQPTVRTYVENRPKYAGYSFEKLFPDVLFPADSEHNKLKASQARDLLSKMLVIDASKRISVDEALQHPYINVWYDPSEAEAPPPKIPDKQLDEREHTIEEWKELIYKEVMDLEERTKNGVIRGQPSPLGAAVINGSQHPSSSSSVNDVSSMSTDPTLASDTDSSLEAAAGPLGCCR

Chain of Dual specificity mitogen-activated protein kinase kinase 7 (Homo sapiens) (O14733 whole entry): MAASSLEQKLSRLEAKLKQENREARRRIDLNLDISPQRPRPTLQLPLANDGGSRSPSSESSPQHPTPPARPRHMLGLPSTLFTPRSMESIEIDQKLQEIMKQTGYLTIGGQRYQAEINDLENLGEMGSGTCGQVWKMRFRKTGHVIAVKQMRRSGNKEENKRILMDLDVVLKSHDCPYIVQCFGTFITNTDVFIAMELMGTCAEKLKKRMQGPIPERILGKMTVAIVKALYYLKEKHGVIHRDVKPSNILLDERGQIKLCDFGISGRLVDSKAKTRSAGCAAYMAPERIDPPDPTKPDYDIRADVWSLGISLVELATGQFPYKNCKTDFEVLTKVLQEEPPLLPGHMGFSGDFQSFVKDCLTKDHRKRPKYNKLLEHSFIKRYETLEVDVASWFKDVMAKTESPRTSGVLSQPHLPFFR

Structure (SMILES)	Activity (Mus musculus)	MTD at 336 h [1] [mg/kg]	Drug metabolism (Liver [2])	AUC(0-inf) [3] [µM·h]	Drug metabolism (Liver [4])	Activity (Salmonella typhimurium)	Activity (Rattus norvegicus)	Activity (Cynomolgus monkey)	Activity (Lymphocyte)	inhibition (Homo sapiens) [%]	Papp at 10 µM [5] [×10⁻⁶ cm/s]	half-life [6] [h]	inhibition [7] [%]	dose excreted at 36 h [8] [%]	inhibition [9]
CC(=O)Nc1cc(-c2c(-c3ccc(F)cc3)nc([S+](C)[O-])n2C)ccn1 (stereo not given)	Active	150	Metabolite_Detected	120	Metabolite_Detected	Non-Toxic	Toxic	Non-Toxic	Non-Toxic	54	18.5	3.85	101	6	–
Cn1c([S+](C)[O-])nc(-c2ccc(F)cc2)c1-c1ccnc(N)c1 (stereo not given)	–	–	–	–	–	–	–	–	–	–	–	–	–	–	inactive
